Measured values taken from the M2OR odorant receptor database.

Assays:
Settings in all cases: stereoisomer not certain
[1] = target: T1, OR13C2 (Homo sapiens) (UniProt Q8NGS9)
T1 sequence (whole entry): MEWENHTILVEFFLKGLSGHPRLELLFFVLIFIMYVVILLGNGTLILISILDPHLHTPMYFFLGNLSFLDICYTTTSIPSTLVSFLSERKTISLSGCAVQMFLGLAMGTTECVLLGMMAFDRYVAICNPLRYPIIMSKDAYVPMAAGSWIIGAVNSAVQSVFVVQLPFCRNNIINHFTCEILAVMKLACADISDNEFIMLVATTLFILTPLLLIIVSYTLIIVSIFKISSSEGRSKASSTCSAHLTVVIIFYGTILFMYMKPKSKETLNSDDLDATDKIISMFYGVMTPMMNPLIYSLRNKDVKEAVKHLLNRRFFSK
How it was run: (§1)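 Each receptor–molecule pair is labelled responsive or non-responsive (inactive) according to whether the original authors judged the measured signal statistically different from baseline. The data were taken from the main text and supplementary material of published papers and checked for typos and inconsistencies. Assay methods differed by source, with transient luciferase assays in mammalian cell lines being common.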

[2] = target: T2, OR13C3 (Homo sapiens) (UniProt Q8NGS6)
T2 sequence (whole entry): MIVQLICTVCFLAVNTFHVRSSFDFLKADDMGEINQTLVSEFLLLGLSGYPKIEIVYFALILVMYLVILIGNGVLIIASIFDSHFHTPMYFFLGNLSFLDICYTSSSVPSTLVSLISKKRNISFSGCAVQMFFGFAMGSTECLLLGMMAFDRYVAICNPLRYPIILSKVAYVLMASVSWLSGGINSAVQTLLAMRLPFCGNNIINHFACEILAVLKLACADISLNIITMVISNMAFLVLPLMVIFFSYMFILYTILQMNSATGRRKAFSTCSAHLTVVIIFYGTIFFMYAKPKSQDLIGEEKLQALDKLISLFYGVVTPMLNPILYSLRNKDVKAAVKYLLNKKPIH
How it was run: as §1

[3] = target: T3, OR13C4 (Homo sapiens) (UniProt Q8NGS5)
T3 sequence (whole entry): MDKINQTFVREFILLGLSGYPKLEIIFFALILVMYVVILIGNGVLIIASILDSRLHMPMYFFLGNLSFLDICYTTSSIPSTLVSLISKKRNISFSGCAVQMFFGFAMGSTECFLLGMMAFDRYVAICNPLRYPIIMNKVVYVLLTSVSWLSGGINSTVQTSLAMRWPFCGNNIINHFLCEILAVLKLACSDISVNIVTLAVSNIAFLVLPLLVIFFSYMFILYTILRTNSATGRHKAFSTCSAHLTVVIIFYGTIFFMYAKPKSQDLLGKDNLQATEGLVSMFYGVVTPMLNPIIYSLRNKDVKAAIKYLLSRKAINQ
How it was run: as §1

[4] = target: T4, OR13C5 (Homo sapiens) (UniProt Q8NGS8)
T4 sequence (whole entry): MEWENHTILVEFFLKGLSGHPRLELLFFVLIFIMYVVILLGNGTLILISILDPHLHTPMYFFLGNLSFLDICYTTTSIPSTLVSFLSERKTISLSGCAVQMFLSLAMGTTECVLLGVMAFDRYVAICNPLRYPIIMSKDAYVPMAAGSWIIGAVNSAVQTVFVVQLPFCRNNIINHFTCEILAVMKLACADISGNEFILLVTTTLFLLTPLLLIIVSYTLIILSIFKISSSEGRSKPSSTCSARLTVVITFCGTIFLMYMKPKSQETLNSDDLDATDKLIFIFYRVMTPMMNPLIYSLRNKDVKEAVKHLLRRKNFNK
How it was run: as §1

[5] = target: T5, OR13C8 (Homo sapiens) (UniProt Q8NGS7)
T5 sequence (whole entry): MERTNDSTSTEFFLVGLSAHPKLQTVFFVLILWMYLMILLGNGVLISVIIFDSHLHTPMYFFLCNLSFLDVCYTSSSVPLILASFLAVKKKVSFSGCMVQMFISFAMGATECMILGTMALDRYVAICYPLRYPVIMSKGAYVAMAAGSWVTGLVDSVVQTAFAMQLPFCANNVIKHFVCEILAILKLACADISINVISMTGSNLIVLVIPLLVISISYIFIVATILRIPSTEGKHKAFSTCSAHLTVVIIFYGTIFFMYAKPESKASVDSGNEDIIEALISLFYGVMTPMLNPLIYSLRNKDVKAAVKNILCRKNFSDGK
How it was run: as §1

[6] = target: T6, OR13C9 (Homo sapiens) (UniProt Q8NGT0)
T6 sequence (whole entry): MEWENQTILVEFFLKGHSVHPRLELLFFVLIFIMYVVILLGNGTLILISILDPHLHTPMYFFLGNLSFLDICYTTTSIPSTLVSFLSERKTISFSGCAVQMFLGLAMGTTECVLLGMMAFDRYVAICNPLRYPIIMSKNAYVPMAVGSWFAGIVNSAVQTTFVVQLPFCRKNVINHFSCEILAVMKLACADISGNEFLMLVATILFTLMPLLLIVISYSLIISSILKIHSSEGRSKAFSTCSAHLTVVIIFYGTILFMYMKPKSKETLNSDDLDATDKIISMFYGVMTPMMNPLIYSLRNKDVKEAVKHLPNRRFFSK
How it was run: as §1

[7] = target: T7, OR13D1 (Homo sapiens) (UniProt Q8NGV5)
T7 sequence (whole entry): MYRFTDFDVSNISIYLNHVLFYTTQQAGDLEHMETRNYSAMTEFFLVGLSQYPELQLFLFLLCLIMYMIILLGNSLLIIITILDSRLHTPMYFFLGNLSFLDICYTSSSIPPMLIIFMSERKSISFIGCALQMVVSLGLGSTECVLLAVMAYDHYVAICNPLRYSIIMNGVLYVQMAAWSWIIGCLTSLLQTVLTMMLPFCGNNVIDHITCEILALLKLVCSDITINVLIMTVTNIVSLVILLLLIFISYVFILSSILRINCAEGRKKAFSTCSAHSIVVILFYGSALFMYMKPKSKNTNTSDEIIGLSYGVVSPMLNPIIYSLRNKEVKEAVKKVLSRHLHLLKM
How it was run: as §1

[8] = target: T8, OR13F1 (Homo sapiens) (UniProt Q8NGS4)
T8 sequence (whole entry): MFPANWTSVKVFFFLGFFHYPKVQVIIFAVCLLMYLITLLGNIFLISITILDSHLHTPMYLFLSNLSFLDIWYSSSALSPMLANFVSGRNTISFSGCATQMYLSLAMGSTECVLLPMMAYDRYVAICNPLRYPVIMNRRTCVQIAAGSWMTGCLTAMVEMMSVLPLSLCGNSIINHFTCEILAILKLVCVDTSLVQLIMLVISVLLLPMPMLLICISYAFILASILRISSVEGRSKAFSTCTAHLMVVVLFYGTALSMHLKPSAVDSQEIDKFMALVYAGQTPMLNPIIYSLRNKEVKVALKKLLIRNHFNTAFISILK
How it was run: as §1

[9] = target: T9, OR13G1 (Homo sapiens) (UniProt Q8NGZ3)
T9 sequence (whole entry): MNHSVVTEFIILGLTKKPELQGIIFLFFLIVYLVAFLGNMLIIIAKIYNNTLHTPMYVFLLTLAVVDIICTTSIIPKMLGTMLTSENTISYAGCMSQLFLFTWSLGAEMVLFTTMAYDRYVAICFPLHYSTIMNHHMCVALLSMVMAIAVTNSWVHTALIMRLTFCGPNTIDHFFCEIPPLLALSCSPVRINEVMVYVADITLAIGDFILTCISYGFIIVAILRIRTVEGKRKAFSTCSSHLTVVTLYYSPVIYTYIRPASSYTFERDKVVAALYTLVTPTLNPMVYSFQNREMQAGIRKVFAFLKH
How it was run: as §1

[10] = target: T10, OR13H1 (Homo sapiens) (UniProt Q8NG92)
T10 sequence (whole entry): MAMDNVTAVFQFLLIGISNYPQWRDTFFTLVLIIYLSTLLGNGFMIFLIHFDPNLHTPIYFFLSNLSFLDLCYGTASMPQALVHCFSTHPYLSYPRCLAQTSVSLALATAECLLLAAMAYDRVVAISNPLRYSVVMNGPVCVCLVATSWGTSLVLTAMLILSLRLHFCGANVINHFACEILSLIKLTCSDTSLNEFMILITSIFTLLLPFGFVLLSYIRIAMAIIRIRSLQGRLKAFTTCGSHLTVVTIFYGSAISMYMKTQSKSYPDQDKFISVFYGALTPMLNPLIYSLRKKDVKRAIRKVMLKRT
How it was run: as §1

[11] = target: T11, OR13J1 (Homo sapiens) (UniProt Q8NGT2)
T11 sequence (whole entry): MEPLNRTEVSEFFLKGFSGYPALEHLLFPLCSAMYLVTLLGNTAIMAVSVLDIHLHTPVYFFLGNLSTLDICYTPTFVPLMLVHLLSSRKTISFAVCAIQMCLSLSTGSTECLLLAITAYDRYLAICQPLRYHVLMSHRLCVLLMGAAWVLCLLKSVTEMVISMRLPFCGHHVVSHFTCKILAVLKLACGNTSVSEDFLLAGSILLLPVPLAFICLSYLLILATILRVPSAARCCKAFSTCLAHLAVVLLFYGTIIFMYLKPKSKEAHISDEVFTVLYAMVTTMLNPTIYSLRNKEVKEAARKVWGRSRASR
How it was run: as §1

[12] = target: T12, OR14A16 (Homo sapiens) (UniProt Q8NHC5)
T12 sequence (whole entry): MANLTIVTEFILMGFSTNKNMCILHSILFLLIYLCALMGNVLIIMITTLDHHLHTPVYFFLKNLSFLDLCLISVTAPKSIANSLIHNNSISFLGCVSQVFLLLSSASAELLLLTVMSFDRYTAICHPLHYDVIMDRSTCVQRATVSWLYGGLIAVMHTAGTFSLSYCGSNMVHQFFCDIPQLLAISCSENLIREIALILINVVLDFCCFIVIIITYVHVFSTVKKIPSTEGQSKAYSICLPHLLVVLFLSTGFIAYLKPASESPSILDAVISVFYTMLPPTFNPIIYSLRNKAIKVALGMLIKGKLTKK
How it was run: as §1

[13] = target: T13, OR14A2 (Homo sapiens) (UniProt Q96R54)
T13 sequence (whole entry): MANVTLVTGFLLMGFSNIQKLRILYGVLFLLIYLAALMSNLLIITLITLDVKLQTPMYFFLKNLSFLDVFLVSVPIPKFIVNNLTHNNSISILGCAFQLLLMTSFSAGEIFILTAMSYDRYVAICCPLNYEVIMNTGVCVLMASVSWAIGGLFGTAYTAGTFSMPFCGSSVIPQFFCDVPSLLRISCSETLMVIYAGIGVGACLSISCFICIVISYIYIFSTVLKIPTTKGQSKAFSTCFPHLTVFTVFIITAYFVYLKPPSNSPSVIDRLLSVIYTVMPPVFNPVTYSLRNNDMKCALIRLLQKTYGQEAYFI
How it was run: as §1

[14] = target: T14, OR14C36 (Homo sapiens) (UniProt Q8NHC7)
T14 sequence (whole entry): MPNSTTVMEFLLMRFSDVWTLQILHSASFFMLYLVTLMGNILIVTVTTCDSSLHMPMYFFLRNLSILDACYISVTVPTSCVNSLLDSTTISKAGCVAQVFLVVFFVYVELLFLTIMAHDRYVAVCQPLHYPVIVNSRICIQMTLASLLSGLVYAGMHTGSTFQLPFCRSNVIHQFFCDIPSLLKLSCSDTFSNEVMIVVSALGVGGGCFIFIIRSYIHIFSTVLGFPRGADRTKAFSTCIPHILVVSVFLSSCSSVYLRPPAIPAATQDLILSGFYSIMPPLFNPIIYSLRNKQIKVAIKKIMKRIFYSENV
How it was run: as §1

[15] = target: T15, OR14I1 (Homo sapiens) (UniProt A6ND48)
T15 sequence (whole entry): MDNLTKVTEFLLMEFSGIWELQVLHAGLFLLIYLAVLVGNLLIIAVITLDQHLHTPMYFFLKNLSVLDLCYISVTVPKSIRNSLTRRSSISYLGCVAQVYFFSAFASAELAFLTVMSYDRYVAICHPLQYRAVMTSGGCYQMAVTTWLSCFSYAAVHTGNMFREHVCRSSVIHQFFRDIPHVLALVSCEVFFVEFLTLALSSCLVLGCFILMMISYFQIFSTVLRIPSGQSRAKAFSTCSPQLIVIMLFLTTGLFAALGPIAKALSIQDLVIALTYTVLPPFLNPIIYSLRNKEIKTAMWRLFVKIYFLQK
How it was run: as §1

[16] = target: T16, OR14J1 (Homo sapiens) (UniProt Q9UGF5)
T16 sequence (whole entry): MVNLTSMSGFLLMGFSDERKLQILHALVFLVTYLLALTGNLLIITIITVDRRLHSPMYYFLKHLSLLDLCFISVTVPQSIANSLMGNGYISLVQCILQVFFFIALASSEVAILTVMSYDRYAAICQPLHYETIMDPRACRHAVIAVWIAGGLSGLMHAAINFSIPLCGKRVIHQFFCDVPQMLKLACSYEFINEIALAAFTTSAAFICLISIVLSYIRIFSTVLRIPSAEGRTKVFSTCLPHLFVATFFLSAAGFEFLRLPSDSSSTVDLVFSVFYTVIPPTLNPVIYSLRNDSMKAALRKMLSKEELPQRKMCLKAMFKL
How it was run: as §1

[17] = target: T17, OR14K1 (Homo sapiens) (UniProt Q8NGZ2)
T17 sequence (whole entry): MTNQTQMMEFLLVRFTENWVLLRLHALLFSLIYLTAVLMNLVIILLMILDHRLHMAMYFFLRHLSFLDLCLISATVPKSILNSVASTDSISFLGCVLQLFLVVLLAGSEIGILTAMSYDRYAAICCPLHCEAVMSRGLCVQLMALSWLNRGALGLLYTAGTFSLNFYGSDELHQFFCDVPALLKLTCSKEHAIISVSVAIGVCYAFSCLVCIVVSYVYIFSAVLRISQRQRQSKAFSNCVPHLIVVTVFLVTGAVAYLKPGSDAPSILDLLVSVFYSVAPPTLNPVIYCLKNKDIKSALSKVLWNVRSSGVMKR
How it was run: as §1

[18] = target: T18, OR1A1 (Homo sapiens) (UniProt Q9P1Q5)
T18 sequence (whole entry): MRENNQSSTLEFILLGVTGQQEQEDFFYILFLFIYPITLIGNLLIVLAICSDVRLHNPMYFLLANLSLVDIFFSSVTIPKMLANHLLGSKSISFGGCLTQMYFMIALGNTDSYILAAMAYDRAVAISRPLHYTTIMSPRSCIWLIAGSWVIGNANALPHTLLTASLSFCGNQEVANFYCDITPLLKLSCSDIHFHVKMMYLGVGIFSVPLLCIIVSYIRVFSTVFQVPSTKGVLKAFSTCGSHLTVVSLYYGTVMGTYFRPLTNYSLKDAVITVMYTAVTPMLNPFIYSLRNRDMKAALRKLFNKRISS
How it was run: as §1

Measured: odorant receptor agonist call;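 note: active if original authors judged signal statistically different from baseline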

Cc1cnc(C)c(C)n1
inactive: all assays above

CCc1ncc(C)nc1CC
inactive: [18]

CCC=CCC=O
inactive: [18]
